{"source": "ChEMBL document CHEMBL3407438", "about": "“Discovery of potent, orally bioavailable, small-molecule inhibitors of WNT signaling from a cell-based pathway screen” (J Med Chem, 2015)", "key": {"Cytochrome P450 2C9": {"molecular_target": "Cytochrome P450 2C9 (Homo sapiens, UniProt P11712)", "sequence (P11712 whole entry)": "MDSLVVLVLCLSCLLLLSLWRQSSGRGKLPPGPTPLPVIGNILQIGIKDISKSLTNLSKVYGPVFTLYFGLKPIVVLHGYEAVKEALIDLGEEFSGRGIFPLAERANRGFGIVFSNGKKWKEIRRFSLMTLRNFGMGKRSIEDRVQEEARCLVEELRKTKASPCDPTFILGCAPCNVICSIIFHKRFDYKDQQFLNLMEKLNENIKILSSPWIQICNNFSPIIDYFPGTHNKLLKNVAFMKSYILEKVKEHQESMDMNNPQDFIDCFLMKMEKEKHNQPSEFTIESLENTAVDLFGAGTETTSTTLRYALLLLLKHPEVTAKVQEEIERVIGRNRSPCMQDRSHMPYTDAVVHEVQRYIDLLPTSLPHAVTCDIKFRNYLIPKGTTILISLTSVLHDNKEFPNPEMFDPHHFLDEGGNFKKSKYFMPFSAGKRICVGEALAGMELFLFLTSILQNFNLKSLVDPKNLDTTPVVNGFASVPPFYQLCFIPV", "experiment": "Inhibition of CYP2C9 (unknown origin)", "format": "ADME", "settings": "human"}, "[1]": {"experiment": "Tmax in Wistar rat at 0.2 mg/kg, iv", "format": "ADME, organism-based", "design": "dose 0.2 mg/kg, route intravenous", "settings": "in vivo", "in_short": "(§1)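 Male Wistar rats (n = 6) received cassette dosing, either iv bolus at 0.2 mg/kg or oral gavage at 0.5 mg/kg per compound, in DMSO/PEG 200/water. Plasma levels were measured by UPLC–MS/MS.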"}, "[2]": {"experiment": "AUC in Wistar rat at 0.2 mg/kg, iv", "format": "ADME, organism-based", "design": "dose 0.2 mg/kg, route intravenous", "settings": "plasma", "in_short": "as §1"}, "Cytochrome P450 3A4": {"molecular_target": "Cytochrome P450 3A4 (Homo sapiens, UniProt P08684)", "sequence (P08684 whole entry)": "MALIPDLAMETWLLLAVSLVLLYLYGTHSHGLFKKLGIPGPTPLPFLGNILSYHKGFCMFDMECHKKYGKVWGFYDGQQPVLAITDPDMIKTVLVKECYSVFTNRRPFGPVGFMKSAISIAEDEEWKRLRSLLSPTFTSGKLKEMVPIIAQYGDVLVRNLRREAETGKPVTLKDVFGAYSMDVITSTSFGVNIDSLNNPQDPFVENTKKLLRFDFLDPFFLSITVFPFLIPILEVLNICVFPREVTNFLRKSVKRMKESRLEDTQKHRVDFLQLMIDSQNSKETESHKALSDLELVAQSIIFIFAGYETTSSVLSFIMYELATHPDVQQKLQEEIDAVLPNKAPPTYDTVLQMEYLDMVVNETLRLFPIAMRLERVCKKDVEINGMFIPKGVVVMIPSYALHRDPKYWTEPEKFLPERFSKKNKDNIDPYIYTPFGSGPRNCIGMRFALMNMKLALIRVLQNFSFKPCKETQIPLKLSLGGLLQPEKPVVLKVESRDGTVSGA", "experiment": "Inhibition of CYP3A4 (unknown origin)", "format": "ADME", "settings": "human"}, "[3]": {"experiment": "Clearance in Wistar rat at 0.2 mg/kg, iv", "format": "ADME, organism-based", "design": "dose 0.2 mg/kg, route intravenous", "settings": "in vivo", "in_short": "as §1"}, "[4]": {"experiment": "Half life in NMRI mouse at 0.2 mg/kg, iv", "format": "ADME, organism-based", "design": "dose 0.2 mg/kg, route intravenous", "settings": "in vivo", "in_short": "(§2)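 Female NMRI mice (n = 5) given a single iv bolus (0.2 mg/kg per compound) or oral gavage (0.5 mg/kg per compound) as a cassette, in DMSO/PEG 200/water. Serial retro-orbital blood was drawn under isoflurane from 3 animals per route at 0.1 (iv), 0.25 (po), 0.5, 1, 2, 4 and 6 h. Plasma was quantified by LC–MS/MS.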"}, "COLO 205": {"system": "COLO 205", "experiment": "Effect on TCF4 level in human COLO205-F1756 clone 4 cells harboring APC mutant and TCF/LEF responsive element at 350 nM by immunoblotting", "format": "functional, cell-based"}, "[5]": {"experiment": "Tmax in Wistar rat at 0.5 mg/kg, po", "format": "ADME, organism-based", "design": "dose 0.5 mg/kg, route oral", "settings": "in vivo", "in_short": "as §1"}, "cells": {"experiment": "cells", "settings": "Homo sapiens, RKO-F1522, 24 h"}, "[6]": {"molecular_target": "T1, Poly [ADP-ribose] polymerase tankyrase-1 (Homo sapiens, UniProt O95271)", "T1 sequence (O95271 whole entry)": "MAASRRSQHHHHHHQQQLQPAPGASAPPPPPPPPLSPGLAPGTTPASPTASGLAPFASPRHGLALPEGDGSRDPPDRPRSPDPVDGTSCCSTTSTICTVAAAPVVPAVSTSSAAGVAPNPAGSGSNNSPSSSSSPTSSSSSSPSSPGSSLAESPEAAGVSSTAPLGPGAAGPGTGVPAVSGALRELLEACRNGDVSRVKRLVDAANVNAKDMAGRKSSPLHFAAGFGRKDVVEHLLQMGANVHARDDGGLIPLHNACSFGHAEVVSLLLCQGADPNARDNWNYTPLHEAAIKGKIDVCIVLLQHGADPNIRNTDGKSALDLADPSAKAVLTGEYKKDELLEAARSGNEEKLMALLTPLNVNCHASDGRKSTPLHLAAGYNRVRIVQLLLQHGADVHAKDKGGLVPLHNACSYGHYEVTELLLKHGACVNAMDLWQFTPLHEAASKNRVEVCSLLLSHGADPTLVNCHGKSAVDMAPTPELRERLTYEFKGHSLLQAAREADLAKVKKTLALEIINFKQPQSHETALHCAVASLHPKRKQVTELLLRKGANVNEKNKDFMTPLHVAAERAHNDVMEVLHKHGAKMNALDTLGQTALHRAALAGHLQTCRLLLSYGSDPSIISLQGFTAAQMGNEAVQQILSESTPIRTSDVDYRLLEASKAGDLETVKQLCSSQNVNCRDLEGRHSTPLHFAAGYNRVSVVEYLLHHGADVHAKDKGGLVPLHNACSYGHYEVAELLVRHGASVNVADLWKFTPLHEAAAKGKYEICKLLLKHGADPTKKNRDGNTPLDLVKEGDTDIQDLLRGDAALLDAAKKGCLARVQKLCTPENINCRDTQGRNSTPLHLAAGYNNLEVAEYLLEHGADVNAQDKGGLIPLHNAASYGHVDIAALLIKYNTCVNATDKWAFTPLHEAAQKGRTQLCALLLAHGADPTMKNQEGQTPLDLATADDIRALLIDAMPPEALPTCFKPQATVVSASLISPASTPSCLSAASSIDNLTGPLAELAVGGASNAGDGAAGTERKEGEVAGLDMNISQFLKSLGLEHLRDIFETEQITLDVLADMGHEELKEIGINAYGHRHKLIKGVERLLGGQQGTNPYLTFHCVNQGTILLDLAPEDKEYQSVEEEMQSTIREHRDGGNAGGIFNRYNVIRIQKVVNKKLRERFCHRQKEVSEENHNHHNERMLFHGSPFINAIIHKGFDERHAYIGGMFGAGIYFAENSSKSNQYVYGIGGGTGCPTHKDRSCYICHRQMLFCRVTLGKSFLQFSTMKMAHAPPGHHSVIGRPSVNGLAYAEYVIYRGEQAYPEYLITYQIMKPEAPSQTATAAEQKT", "experiment": "Inhibition of GST-tagged TNKS1 (1023 to 1327 aa) (unknown origin) after 90 mins by HTRF assay"}, "Plasma": {"system": "Plasma", "experiment": "Drug uptake in plasma of human COLO205-F1756 clone 4 cells harboring APC mutant xenografted CrTac:NCr-Foxn1nu mouse at 70 mg/kg, po bid for 9 days measured after 2 to 6 hrs", "format": "ADME, organism-based, COLO 205", "design": "dose 70 mg/kg, route oral", "settings": "in vivo", "in_short": "(§3)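 In COLO205-F1756 clone 4 xenograft-bearing nude mice dosed orally at 70 mg/kg bid, cardiac blood and tumours were taken 2 and 6 h after the final dose. Tumours were homogenized in 3 v/w PBS, methanol-extracted with internal standard, and total levels were measured by UPLC–MS/MS (MRM, positive ion).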"}, "Cytochrome P450 2C8": {"molecular_target": "T2, Cytochrome P450 2C8 (Homo sapiens, UniProt P10632)", "T2 sequence (P10632 whole entry)": "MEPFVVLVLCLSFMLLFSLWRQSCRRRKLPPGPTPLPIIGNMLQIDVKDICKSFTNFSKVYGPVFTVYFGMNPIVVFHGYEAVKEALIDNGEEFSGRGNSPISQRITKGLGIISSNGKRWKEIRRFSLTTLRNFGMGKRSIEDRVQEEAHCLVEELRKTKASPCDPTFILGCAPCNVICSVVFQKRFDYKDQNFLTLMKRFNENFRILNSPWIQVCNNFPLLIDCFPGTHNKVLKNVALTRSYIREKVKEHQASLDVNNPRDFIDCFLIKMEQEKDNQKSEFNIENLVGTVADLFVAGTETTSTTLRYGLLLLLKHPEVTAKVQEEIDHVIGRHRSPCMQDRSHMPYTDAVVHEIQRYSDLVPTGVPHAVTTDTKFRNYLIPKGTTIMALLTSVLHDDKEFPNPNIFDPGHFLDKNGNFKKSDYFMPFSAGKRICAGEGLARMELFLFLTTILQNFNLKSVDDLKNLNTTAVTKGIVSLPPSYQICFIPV", "experiment": "Inhibition of CYP2C8 (unknown origin)", "format": "ADME"}, "[7]": {"experiment": "Thermodynamic aqueous solubility of the compound in phosphate buffer at pH 7.4", "format": "physicochemical", "in_short": "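Kinetic and thermodynamic aqueous solubilities were measured in phosphate buffer at pH 7.4.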"}, "[8]": {"experiment": "Volume of distribution at steady state in Wistar rat at 0.2 mg/kg, iv", "format": "ADME, organism-based", "design": "dose 0.2 mg/kg, route intravenous", "settings": "in vivo, read-out: Vdss", "in_short": "as §1"}, "[9]": {"experiment": "Drug uptake in tumor of human COLO205-F1756 clone 4 cells harboring APC mutant xenografted CrTac:NCr-Foxn1nu mouse at 70 mg/kg, po bid for 9 days measured after 2 to 6 hrs", "format": "ADME, organism-based, COLO 205", "design": "dose 70 mg/kg, route oral", "settings": "in vivo", "in_short": "as §3"}, "[10]": {"experiment": "Tmax in NMRI mouse at 0.5 mg/kg, po", "format": "ADME, organism-based", "design": "dose 0.5 mg/kg, route oral", "settings": "in vivo", "in_short": "as §2"}, "[11]": {"experiment": "AUC in Wistar rat at 0.5 mg/kg, po", "format": "ADME, organism-based", "design": "dose 0.5 mg/kg, route oral", "settings": "plasma", "in_short": "as §1"}}, "note": "Active and inactive are the calls of the source. The calls are words filed in the database; no cut-off is given here."}
{"compound": "Cn1cc(-c2ccc(-c3cncc(Cl)c3N3CCC4(CCNC4=O)CC3)cc2)cn1", "values": [{"measurement": "inhibition (INH)", "setting": "Cytochrome P450 2C9", "value": "Not Active"}, {"measurement": "Tmax", "setting": "[1]", "value": 6, "unit": "min"}, {"measurement": "AUC", "setting": "[2]", "value": 130, "unit": "ng·h/mL"}, {"measurement": "inhibition (INH)", "setting": "Cytochrome P450 3A4", "value": "Not Active"}, {"measurement": "clearance", "setting": "[3]", "value": 26, "unit": "mL/min/kg"}, {"measurement": "half-life", "setting": "[4]", "value": 33, "unit": "min"}, {"measurement": "Activity", "setting": "COLO 205", "value": "inactive"}, {"measurement": "Tmax", "setting": "[5]", "value": 15, "unit": "min"}, {"measurement": "IC50", "setting": "cells", "value": "> 10", "unit": "µM"}, {"measurement": "IC50", "setting": "[6]", "value": "> 10", "unit": "µM"}, {"measurement": "Drug uptake", "setting": "Plasma", "value": "Active"}, {"measurement": "inhibition (INH)", "setting": "Cytochrome P450 2C8", "value": "Not Active"}, {"measurement": "Therm_solubility", "setting": "[7]", "value": 6, "unit": "µg/mL"}, {"measurement": "Vd", "setting": "[8]", "value": 1.8, "unit": "L/kg"}, {"measurement": "Drug uptake", "setting": "[9]", "value": "Active"}, {"measurement": "Tmax", "setting": "[10]", "value": 15, "unit": "min"}, {"measurement": "AUC", "setting": "[11]", "value": 288, "unit": "ng·h/mL"}]}
